# Measurements: article PMC6018302 (Chemical Science, 2016)
# Tests used:
# [1] = reference value, CD3OD; cited from earlier work
# pUC19 plasmid DNA [2] = assay: Thermal; format: binding; settings: pUC19, phosphate buffer, 37 °C, 24 h, up to 5 : 1 BP : MC ratio
# pUC19 plasmid DNA [3] = assay: Photoinduced binding to plasmid DNA, agarose gel; settings: pUC19, 50 : 1 BP : MC, λirr = 520 nm, 5–60 min
# Method in brief: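 pUC19 plasmid was mixed with test compound (50:1 BP:MC) and irradiated at 520 nm for 5, 15, 30, 45 or 60 min. Controls were dark and irradiated DNA alone and a dark 50:1 sample. Cisplatin was included as a reference. Agarose gel with lambda DNA marker; linear dimer, open circular and supercoiled forms were scored.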
# Water solubility = format: physicochemical
# [4] = Dark stability in aqueous and DMSO solutions; format: physicochemical
# Method in brief: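 Test compound solutions in D2O or DMSO were kept in the dark, with DMSO also held at –20 °C, and monitored over time. Chloride effect in aqueous solution was probed by adding NaCl up to 0.15 M.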
# [5] = Singlet oxygen quantum yield by 1274 nm emission in CD3OD; format: physicochemical; settings: 450 nm excitation, under air, 298 K
# A549 cells [6] = assay: Confocal microscopy of mitochondrial potential; format: cell-based, human; settings: A549, TMRE and DRAQ5 staining, green light 75 J cm^–2
# [7] = system: A431 and A549 cancer cells; format: cell-based, human; settings: 520 nm, 75 J cm^–2, compared to the dark control; maximum
# Method in brief: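 Photo index is the ratio of dark EC50 to green-light EC50 (520 nm, 60 min, 75 J cm–2). Light was applied after 6 h or 24 h dark pre-incubation with test compound (37 °C, 7% CO2). EC50 is the concentration giving 50% viability loss versus untreated wells.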
# A549 cells [8] = assay: Annexin V-FITC/propidium iodide flow cytometry; format: cell-based, human; settings: A549, green light irradiation
# Method in brief: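 A549 cells were treated with test compound (1.5 μM or 10 μM, by complex) for 6 h in the dark. They then received 1 h green light (520 nm, 75 J cm–2) followed by 24 h dark incubation, or were kept dark throughout (31 h). Annexin V-FITC (525 nm) and propidium iodide (670 nm) were read by flow cytometry. Quadrants: lower left live, lower right apoptotic, upper left necrotic, upper right secondary necrotic.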
# [9] = Photosubstitution quantum yield under blue light; format: physicochemical; settings: blue light irradiation 450 nm, in water
# A549 cells [10] = assay: Cell fractionation and ruthenium uptake by ICP-MS; format: cell-based, human
# Method in brief: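 A549 cells were exposed to test compound for 6 h in the dark, then harvested. Cytosol, membrane, nuclei and cytoskeleton fractions were separated. Ruthenium in each fraction was quantified by ICP-MS.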
compound,measurement,setting,value
[Cl][Ru][Cl].c1ccc(-c2ccccn2)nc1.c1ccc(-c2ccccn2)nc1.c1ccc(-c2ccccn2)nc1 [[Ru(bpy)3]Cl2],quantum yield of 1O2 generation (Φref),[1],73%
"N.N.[Cl][Pt][Cl] [Cisplatin, cis-diamineplatinum(II) dichloride, reference compound]",dark thermal DNA binding,pUC19 plasmid DNA [2],typical DNA binding results
[Ru(biqbpy)(dmso)Cl]Cl [[1]Cl],photoinduced DNA binding,pUC19 plasmid DNA [3],significant retardation of the SC form
same,dark thermal DNA binding,pUC19 plasmid DNA [2],negligible binding
same,solubility in water,Water solubility,water-soluble
same,dark stability of DMSO solution,"[4]; DMSO, –20 °C",stable in the dark at –20 °C for at least six months
same,stability of Ru–S bond with dmso ligand,"[4]; aqueous or DMSO solutions, 298 K",remained stable
same,hydrolysis of chloride ligand,[4]; upon dissolution in deionized water or D2O,immediately hydrolysed
same,quantum yield of 1O2 generation (Φ1O2),[5],1.3%
same,effect of light irradiation on mitochondria and nuclear DNA,A549 cells [6],diminished the mitochondrial membrane potential and induced chromosomal condensation
same,photo-indices (increase in cytotoxicity after green light vs dark),[7],up to 22
same,type of cell death (photocytotoxicity),A549 cells [8],apoptosis without any sign of necrosis
same,photosubstitution quantum yield (ΦPS),[9],0.3%
same,preference for the membrane fraction (intracellular distribution),"A549 cells [10]; A549, 6 h in the dark at EC50 concentration, cell fractionation",strong
same,total uptake (ruthenium),"A549 cells [10]; A549, 6 h in the dark at concentration corresponding to the EC50 value, ICP-MS",16 ng/10^6 cells
